{"data": "Results collected from several papers", "organism": "Staphylococcus aureus", "read-out": "microbial growth", "note": "Lines come from different studies, so protocols differ."}
{"Compound": "CC(C)Oc1c(NC(=O)c2ccc(NC(=O)[C@H](CC(N)=O)NC(=O)c3ccc(NC(=O)c4ccc(C#N)cc4)cc3)cc2)ccc(C(=O)NC2CCNCC2)c1O", "system": "ATCC29213", "MIC": "> 64 µg/mL"}
{"Compound": "CC1=NN(CNC(=O)c2ccccc2)C(=O)C1=NNn1c(-c2ccccc2)nc2ccccc2c1=O", "assay": "broth dilution", "conditions": "24 h", "MIC": "51.9 µM"}
{"Compound": "COC(=O)c1cc(Sc2ccc(NC(=O)Nc3ccc(Cl)c(C(F)(F)F)c3)cc2)ccn1", "system": "NCTC8325", "conditions": "24 h", "MIC": "3 µM"}
{"Compound": "COc1cc(OC)c2cc(C(=O)NCc3ccc(C)cc3)cc(O)c2c1", "assay": "broth dilution", "system": "ATCC29213 MSSA", "MIC": "32 µg/mL"}
{"Compound": "O=C(O)c1cn(C2CC2)c2cc(N3CCNCC3)c(F)cc2c1=O", "assay": "broth dilution", "system": "ATCC11632", "conditions": "18 h", "MIC": "< 5 µg/mL"}
{"Compound": "O=C(O)c1cn(C2CC2)c2cc(N3CCNCC3)c(F)cc2c1=O", "assay": "broth dilution", "system": "ATCC43300", "MIC": "0.24 µg/mL"}
{"Compound": "COc1cccc(OC)c1C(=O)N[C@@H]1C(=O)N2[C@@H]1SC(C)(C)[C@@H]2C(=O)O", "assay": "broth dilution", "system": "25923", "MIC": "3.13 µM"}
{"Compound": "COc1cc(/C=N\\NC(=O)c2ccc(Br)cc2)ccc1OC(=O)c1cccs1", "MIC": "> 128 µg/mL"}
{"Compound": "COc1cccc(-c2nc3ccccc3n2Cc2ccccc2)c1", "assay": "broth dilution", "system": "ATCC29213 MSSA", "MIC": "256 µg/mL"}
{"Compound": "Brc1ccc(NCc2ccc(Oc3ccccn3)cc2)cc1", "MIC": "> 6.2 µg/mL"}
{"Compound": "O=C1NC(=S)S/C1=C\\c1ccc(-c2ccc(N(c3ccccc3)c3ccccc3)cc2)cc1", "assay": "broth dilution", "system": "ATCC43300", "MIC": "250 µg/mL"}
{"Compound": "CCc1cnn2c(NCc3ccc[n+]([O-])c3)cc(N3CCCC[C@H]3CCO)nc12", "system": "NCTC8325", "MIC": "> 30 µM"}
{"Compound": "Cc1ccc2nc(-c3cccc(O)c3)[nH]c2c1", "assay": "broth dilution", "system": "ATCC29213 MSSA", "MIC": "32 µg/mL"}
{"Compound": "CC[C@H]1OC(=O)[C@H](C)[C@@H](O[C@H]2C[C@@](C)(OC)[C@@H](O)[C@H](C)O2)[C@H](C)[C@@H](O[C@@H]2O[C@H](C)C[C@H](N(C)C)[C@H]2O)[C@](C)(O)C[C@@H](C)C(=O)[C@H](C)[C@@H](O)[C@]1(C)O", "assay": "broth dilution", "system": "25923", "MIC": "0.59 µM"}
{"Compound": "O=C1NC(=S)N/C1=C\\c1c2ccccc2c(-c2ccc(N(c3ccccc3)c3ccccc3)cc2)c2ccccc12", "assay": "broth dilution", "system": "ATCC43300", "MIC": "> 1000 µg/mL"}
{"Compound": "C/C(=C\\c1ccc(C#N)cc1)C(=O)Nc1ccc(C(=O)N[C@@H](CC(N)=O)C(=O)Nc2ccc(C(=O)Nc3ccc(C(=O)Nc4ccc(C(=O)O)cc4)c(O)c3OC(C)C)cc2)cc1", "system": "ATCC29213", "MIC": "0.06 µg/mL"}
{"Compound": "C/C=C(\\C)c1cc(O)c(C)c(OC(=O)c2c(C)c(Cl)c(O)c(Cl)c2O)c1", "assay": "broth dilution", "system": "745524", "MIC": "4 µg/mL"}
{"Compound": "CC(C)Oc1c(NC(=O)c2ccc(NC(=O)[C@H](CC(N)=O)NC(=O)c3ccc(NC(=O)c4ccc(C#N)cc4)cc3)cc2)ccc(C(=O)Nc2cc(C(=O)O)n(C)c2)c1O", "system": "ATCC29213", "MIC": "64 µg/mL"}
{"Compound": "CNC(=O)c1cc(Oc2ccc(NC(=O)Nc3ccc(C)cc3)cc2)ccn1", "system": "NCTC8325", "MIC": "> 100 µM"}
{"Compound": "C/C=C(\\C)c1cc(OC(=O)c2c(C)c(Cl)c(O)c(Cl)c2O)c(C)c(O)c1C(=O)O", "assay": "broth dilution", "system": "ATCC29213", "MIC": "64 µg/mL"}
{"Compound": "O=C1NC(=S)S/C1=C\\c1ccc(-c2ccc(N(c3ccccc3)c3ccccc3)cc2)c2ccccc12", "assay": "broth dilution", "system": "ATCC6538", "MIC": "500 µg/mL"}
{"Compound": "COc1ccc(-c2nc3ccccc3[nH]2)cc1OC", "assay": "broth dilution", "system": "ATCC29213 MSSA", "MIC": "128 µg/mL"}
{"Compound": "CCOc1ccc(-c2nc3cc(-c4nc5cc(N6CCN(C)CC6)ccc5[nH]4)ccc3[nH]2)cc1", "assay": "broth dilution", "system": "33591", "conditions": "24 h", "MIC": "2 to 4 µg/mL"}
{"Compound": "FC(F)(F)c1cc(-c2nnc(Sc3cc(Cl)nc(Sc4ccccc4)n3)[nH]2)cc(C(F)(F)F)c1", "system": "83254", "MIC": "1.6 µM"}
{"Compound": "CCCCCCCC(=O)Oc1c(C)c(O)c(C(=O)/C=C/c2ccccc2)c(OC)c1C", "assay": "broth dilution", "system": "ATCC25923", "MIC": "> 5000 µg/mL"}
{"Compound": "CC(=O)NC[C@H]1CN(c2ccc(N3CCOCC3)c(F)c2)C(=O)O1", "conditions": "clinical isolate", "MIC": "1.56 µg/mL"}
{"Compound": "c1ccc2[nH]c(-c3ccncc3)nc2c1", "assay": "broth dilution", "system": "ATCC29213 MSSA", "MIC": "128 µg/mL"}
{"Compound": "COc1cc(C(=O)Nc2ccc(C(=O)N[C@@H](CC(N)=O)C(=O)Nc3ccc(C(=O)Nc4ccc(C(=O)Nc5ccc(C(=O)O)cc5)c(O)c4OC(C)C)cc3)cc2)ccc1C#N", "system": "ATCC29213", "MIC": "> 64 µg/mL"}
{"Compound": "CO[C@H]1[C@H](O[C@H]([C@H]2O[C@@H](n3ccc(=O)[nH]c3=O)[C@H](O)[C@@H]2O)[C@H](NCCCNC(=O)[C@@H](NC(=O)[C@@H](NC(=O)N[C@H](C(=O)O)C(C)C)[C@@H]2CCN=C(N)N2)[C@@H](OC(=O)CCCCCCCCCCCCN(O)C(=N)N)C(C)C)C(=O)O)O[C@H](CN)[C@H]1O", "system": "NEWMAN", "MIC": "18 µg/mL"}
{"Compound": "C[C@@H]1[C@H](O)[C@@H](C)/C=C/C=C/C=C/C=C/C=C/C=C/C=C/[C@H](O[C@@H]2O[C@H](C)[C@@H](O)[C@H](N)[C@@H]2O)C[C@@H]2O[C@](O)(C[C@@H](O)C[C@@H](O)[C@H](O)CC[C@@H](O)C[C@@H](O)CC(=O)O[C@H]1C)C[C@H](O)[C@H]2C(=O)O", "assay": "broth dilution", "system": "MB2865", "MIC": "> 128 µg/mL"}
{"Compound": "C/C=C(\\C)c1cc(OC(=O)c2c(O)c(C)c(O)c(Cl)c2/C(C)=C/C)c(C)c(O)c1C(=O)O", "assay": "broth dilution", "system": "6917", "MIC": "> 64 µg/mL"}
{"Compound": "c1ccc(NCc2ccc(Oc3ccccn3)cc2)cc1", "MIC": "1.8 µg/mL"}
{"Compound": "CC1(C)S[C@@H]2[C@H](NC(=O)[C@H](N)c3ccccc3)C(=O)N2[C@H]1C(=O)O", "assay": "broth dilution", "system": "6917", "MIC": "64 µg/mL"}
{"Compound": "O=C(O)CN1C(=O)/C(=C/c2ccc(-c3ccc(N(c4ccccc4)c4ccccc4)cc3)c3ccccc23)NC1=S", "assay": "broth dilution", "system": "ATCC43300", "MIC": "> 1000 µg/mL"}
{"Compound": "Cc1ccc(C)n1-c1ccc(-c2nnc(-c3ccc(Br)cc3)[nH]2)cc1", "assay": "broth dilution", "system": "ATCC11632", "conditions": "18 h", "MIC": "1 µg/mL"}
{"Compound": "CC1CCN(CCCN2/C(=C/c3cc[n+](C)c4ccccc34)Sc3ccccc32)CC1.[I-]", "assay": "broth dilution", "system": "ATCCBAA44", "MIC": "2 µg/mL"}
{"Compound": "C=C(C/C=C(\\C)CCC=C(C)C)CCC(C)(C)/C=C/CC/C(C)=C\\CO[C@H](COP(=O)(O)O[C@H]1O[C@H](C(N)=O)[C@@](C)(O)[C@H](OC(N)=O)[C@H]1O[C@@H]1O[C@H](CO[C@@H]2O[C@H](CO)[C@@H](O)[C@H](O)[C@H]2O)[C@@H](O[C@@H]2O[C@H](C)[C@@H](O[C@@H]3O[C@H](C(=O)NC4=C(O)CCC4=O)[C@H](O)[C@H](O)[C@H]3O)[C@H](O)[C@H]2NC(C)=O)[C@H](O)[C@H]1NC(C)=O)C(=O)O", "assay": "broth dilution", "conditions": "18 h", "MIC": "< 0.75 µg/mL"}
{"Compound": "CC(C)Oc1c(NC(=O)c2ccc(NC(=O)[C@H](CC(N)=O)NC(=O)c3ccc(NC(=O)c4ccccc4[N+](=O)[O-])cc3)cc2)ccc(C(=O)Nc2ccc(C(=O)O)cc2)c1O", "system": "ATCC29213", "MIC": "> 64 µg/mL"}
{"Compound": "Cc1ccc2nc(-c3ccco3)n(Cc3ccccc3)c2c1", "assay": "broth dilution", "system": "ATCC29213 MSSA", "MIC": "128 µg/mL"}
{"Compound": "Cc1cc(/C=C2\\Sc3ccccc3N2CCCN2CCCCC2)c2ccccc2[n+]1C.[I-]", "assay": "broth dilution", "system": "ATCCBAA44", "MIC": "8 µg/mL"}
{"Compound": "Cc1ccc2nc(-c3ccc(Cl)c(Cl)c3)[nH]c2c1", "assay": "broth dilution", "system": "ATCC29213 MSSA", "MIC": "16 µg/mL"}
{"Compound": "O=C(Cc1cc(O)c(O)c(O)c1)NCCCCCCCC[P+](c1ccccc1)(c1ccccc1)c1ccccc1.[Br-]", "assay": "broth dilution", "system": "ATCC43300 MRSA", "conditions": "18 h", "MIC": "> 32 µg/mL"}
{"Compound": "COc1ccc(-c2ccc3c(N4CCOCC4)nc(N4C[C@@H](C)O[C@@H](C)C4)nc3n2)cc1CO", "system": "NCTC8325", "MIC": "> 30 µM"}
{"Compound": "C=CC1(C)CC(OC(=O)CSc2nc3ccccc3s2)C2(C)C(C)CCC3(CCC(=O)C32)C(C)C1O (stereo not shown)", "MIC": "0.5 µg/mL"}
{"Compound": "CC(C)Oc1c(NC(=O)c2ccc(NC(=O)[C@H](CC(N)=O)NC(=O)c3ccc(NC(=O)c4ccc(C#N)s4)cc3)cc2)ccc(C(=O)Nc2ccc(C(=O)O)cc2)c1O", "system": "ATCC29213", "MIC": "0.25 µg/mL"}
{"Compound": "CSc1nc(O)n2nccc2n1", "MIC": "> 128 µg/mL"}
{"Compound": "Oc1cccc(-c2nc3ccccc3[nH]2)c1", "assay": "broth dilution", "system": "ATCC29213 MSSA", "MIC": "64 µg/mL"}
{"Compound": "CC1=NN(CNc2ccc(O)cc2)C(=O)C1=NNn1c(-c2ccccc2)nc2ccccc2c1=O", "assay": "broth dilution", "conditions": "24 h", "MIC": "53.5 µM"}
{"Compound": "COc1cccc2cc(-c3nc([C@H]4CC[C@H](C(=O)O)CC4)n4ncnc(N)c34)[nH]c12", "system": "NCTC8325", "MIC": "> 30 µM"}
{"Compound": "C/C=C(\\C)c1cc(O)c(C)c(OC(=O)c2c(C)cc(O)c(Cl)c2O)c1", "assay": "broth dilution", "system": "6917", "MIC": "32 µg/mL"}
{"Compound": "Cc1ccc(NC(=O)Nc2ccc3c(c2)OC(F)(F)O3)cc1", "system": "NCTC8325", "MIC": "> 100 µM"}
{"Compound": "COC(=O)/C(C#N)=C1\\Nc2ccccc2O1", "MIC": "> 128 µg/mL"}
{"Compound": "Nc1ncnc2c1c(-c1cnc3[nH]ccc3c1)nn2C1CCCC1", "system": "NCTC8325", "MIC": "> 30 µM"}
{"Compound": "O=C(O)c1cn(C2CC2)c2cc(N3CCNCC3)c(F)cc2c1=O", "assay": "broth dilution", "system": "ATCC29213 MSSA", "MIC": "8 µg/mL"}
{"Compound": "CC(C)Oc1c(NC(=O)c2ccc(NC(=O)[C@H](CC(N)=O)NC(=O)c3ccc(NC(=O)c4ccc(C#N)nc4)cc3)cc2)ccc(C(=O)Nc2ccc(C(=O)O)cc2)c1O", "system": "ATCC29213", "MIC": "64 µg/mL"}
{"Compound": "COc1c(C)c(O)c(C)c(O)c1C(=O)/C=C/c1ccccc1", "assay": "broth dilution", "system": "ATCC25923", "MIC": "2500 µg/mL"}
{"Compound": "COc1cc2nccc(Oc3ccc(NC(=O)Nc4cc(C)on4)c(Cl)c3)c2cc1OC", "system": "NCTC8325", "MIC": "> 30 µM"}
{"Compound": "CCCCCCC#Cc1cncc(-c2nnc(SCc3ccc(Cl)cc3)n2C)c1", "system": "MRSA", "conditions": "drug-resistant strain", "MIC": "≥ 20 µg/mL"}
